Experimental data published in ChEMBL document CHEMBL3822422, “Discovery of the First α-Amino-3-hydroxy-5-methyl-4-isoxazolepropionic Acid (AMPA) Receptor Antagonist Dependent upon Transmembrane AMPA Receptor Regulatory Protein (TARP) γ-8” (J Med Chem, 2016).

Target: T1, Glutamate receptor 1 (Homo sapiens, UniProt P42261)
Test: (§1) Antagonist activity at human iGluA1 receptor flop isoform expressed in CHO-S cells coexpressing TARP gamma-8 and human EAAT3 assessed as inhibition of glutamate-induced increase in intracellular calcium levels after 2 mins followed by cyclothiazide/glutamate addition by fluo-4 AM dye based fluorescence imaging plate reader method
Type: cell-based
Settings: not given
In short: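 Transiently transfected CHO-S cells (human GluA1Q flop with TARP γ-8 and human EAAT3, DNA ratio 2:3), frozen, thawed, plated overnight at 37 °C; Fluo-4 AM loading 2 h at 22 °C. Compound added, then 2 min later glutamate (5 μM final); cyclothiazide (20 μM) plus glutamate (45 μM) 2 min after. FLIPR Ca2+ read; inhibition relative to 167 μM nonselective antagonist and buffer baseline; four-parameter logistic IC50; mean ± SEM, n ≥ 2.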

T1 sequence (P42261 whole entry, canonical isoform): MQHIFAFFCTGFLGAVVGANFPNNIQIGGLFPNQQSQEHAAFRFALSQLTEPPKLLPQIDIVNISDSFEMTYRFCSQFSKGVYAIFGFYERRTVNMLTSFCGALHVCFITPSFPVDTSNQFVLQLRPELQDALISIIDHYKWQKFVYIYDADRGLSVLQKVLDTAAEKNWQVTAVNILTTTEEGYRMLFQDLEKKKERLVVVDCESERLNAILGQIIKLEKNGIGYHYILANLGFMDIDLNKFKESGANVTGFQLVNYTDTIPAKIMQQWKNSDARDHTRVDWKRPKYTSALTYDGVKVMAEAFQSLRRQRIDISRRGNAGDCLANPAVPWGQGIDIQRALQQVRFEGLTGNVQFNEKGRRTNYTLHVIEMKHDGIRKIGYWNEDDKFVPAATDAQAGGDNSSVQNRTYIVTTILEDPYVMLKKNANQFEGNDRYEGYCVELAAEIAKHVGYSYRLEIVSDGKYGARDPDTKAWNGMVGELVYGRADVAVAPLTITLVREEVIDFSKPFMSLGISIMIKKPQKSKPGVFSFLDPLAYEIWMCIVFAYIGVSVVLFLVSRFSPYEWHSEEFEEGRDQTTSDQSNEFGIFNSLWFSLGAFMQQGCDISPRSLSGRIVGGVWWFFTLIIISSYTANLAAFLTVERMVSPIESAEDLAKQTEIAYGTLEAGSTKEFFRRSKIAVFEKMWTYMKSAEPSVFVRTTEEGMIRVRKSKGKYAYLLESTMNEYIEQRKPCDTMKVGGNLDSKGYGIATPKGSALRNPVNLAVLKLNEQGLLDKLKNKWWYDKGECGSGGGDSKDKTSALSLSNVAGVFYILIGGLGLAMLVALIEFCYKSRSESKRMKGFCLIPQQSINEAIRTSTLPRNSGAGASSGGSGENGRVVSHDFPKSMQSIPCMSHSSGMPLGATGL

Row | Structure (SMILES) | IC50
1 | C[C@@H](c1ccc2[nH]c(=O)sc2c1)c1ccn(-c2ccccn2)n1 | 0.0509 µM
2 | CC(c1ccc2[nH]c(=O)sc2c1)c1ccn(-c2ccccn2)n1 (racemic) | 0.122 µM
3 | C[C@@H](c1ccc2[nH]c(=O)sc2c1)c1ccn(-c2ccc(CCO)cn2)n1 | 0.0616 µM
4 | C[C@@H](c1ccc2[nH]c(=O)sc2c1)c1ccn(-c2ccc(CCC(C)(C)O)cn2)n1 | 0.16 µM
5 | Cn1ccc(CN(c2ccc3[nH]ncc3c2)c2nc(-c3ccccn3)cs2)n1 | 0.0539 µM
6 | CCOCCN(c1ccc2[nH]c(=O)sc2c1)c1nc(-c2ccccn2)cs1 | 0.022 µM

The next lines start with the values.

Row | IC50 | Structure (SMILES)
7 | 2.82 µM | C[C@H](c1ccc2[nH]c(=O)sc2c1)c1ccn(-c2ccc(CCO)cn2)n1
8 | 1.79 µM | C[C@H](c1ccc2[nH]c(=O)sc2c1)c1ccn(-c2ccc(OCCO)cn2)n1

Target: T2, Cytochrome P450 1A2 (Homo sapiens, UniProt P05177)
T2 sequence (P05177 whole entry): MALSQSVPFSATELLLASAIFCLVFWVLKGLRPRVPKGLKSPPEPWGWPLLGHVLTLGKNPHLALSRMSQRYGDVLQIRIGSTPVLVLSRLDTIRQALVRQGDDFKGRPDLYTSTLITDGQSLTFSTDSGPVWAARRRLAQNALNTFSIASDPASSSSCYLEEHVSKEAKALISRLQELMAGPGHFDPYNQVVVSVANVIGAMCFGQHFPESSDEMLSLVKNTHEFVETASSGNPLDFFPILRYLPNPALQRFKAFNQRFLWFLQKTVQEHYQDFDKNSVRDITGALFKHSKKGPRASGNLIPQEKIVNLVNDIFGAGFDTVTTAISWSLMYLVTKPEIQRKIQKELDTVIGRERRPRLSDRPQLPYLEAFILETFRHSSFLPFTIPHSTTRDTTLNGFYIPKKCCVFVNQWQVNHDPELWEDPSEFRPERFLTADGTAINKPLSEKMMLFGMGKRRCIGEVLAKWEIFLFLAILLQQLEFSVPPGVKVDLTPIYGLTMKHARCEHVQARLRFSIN
Test: Inhibition of human CYP1A2
Type: ADME
Settings: not given

Row | IC50 | Structure (SMILES)
9 | > 10 µM | C[C@@H](c1ccc2[nH]c(=O)sc2c1)c1ccn(-c2ccccn2)n1
10 | 8.68 µM | CC(c1ccc2[nH]c(=O)sc2c1)c1ccn(-c2ccccn2)n1 (racemic)
11 | > 10 µM | Cn1ccc(CN(c2ccc3[nH]ncc3c2)c2nc(-c3ccccn3)cs2)n1

Tested on: Hepatocyte
Test: Drug metabolism in rat hepatocytes assessed as oxidative metabolite formation
Type: ADME, cell-based
Settings: not given

Row | Drug metabolism | Structure (SMILES)
12 | metabolite_detected | CC(c1ccc2[nH]c(=O)sc2c1)c1ccn(-c2ccccn2)n1 (racemic)

Target: T1, Glutamate receptor 1
Test: Antagonist activity at human iGluA1 receptor flip isoform expressed in CHO-S cells assessed as inhibition of glutamate-induced increase in intracellular calcium levels after 2 mins followed by cyclothiazide/glutamate addition by fluo-4 NW dye based fluorescence imaging plate reader method
Type: cell-based
Settings: not given

Row | Structure (SMILES) | IC50
13 | C[C@@H](c1ccc2[nH]c(=O)sc2c1)c1ccn(-c2ccccn2)n1 | 9.26 µM
14 | CC(c1ccc2[nH]c(=O)sc2c1)c1ccn(-c2ccccn2)n1 (racemic) | 83.3 µM
15 | C[C@@H](c1ccc2[nH]c(=O)sc2c1)c1ccn(-c2ccc(CCO)cn2)n1 | 83.3 µM
16 | C[C@@H](c1ccc2[nH]c(=O)sc2c1)c1ccn(-c2ccc(CCC(C)(C)O)cn2)n1 | 9.26 µM
17 | Cn1ccc(CN(c2ccc3[nH]ncc3c2)c2nc(-c3ccccn3)cs2)n1 | 83.3 µM

Continued, values first:

Row | IC50 | Structure (SMILES)
18 | 9.26 µM | C[C@H](c1ccc2[nH]c(=O)sc2c1)c1ccn(-c2ccc(CCO)cn2)n1
19 | 9.26 µM | C[C@H](c1ccc2[nH]c(=O)sc2c1)c1ccn(-c2ccc(OCCO)cn2)n1

Tested on: Hepatocyte
Test: Drug metabolism in rat hepatocytes assessed as glucuronidation
Type: ADME, cell-based
Settings: not given

Row | Drug metabolism | Structure (SMILES)
20 | metabolite_detected | CC(c1ccc2[nH]c(=O)sc2c1)c1ccn(-c2ccccn2)n1 (racemic)

Tested on: Hepatocyte
Test: Drug metabolism in human hepatocytes assessed as oxidative metabolite formation
Type: ADME, cell-based
Settings: not given

Row | Drug metabolism | Structure (SMILES)
21 | metabolite_detected | CC(c1ccc2[nH]c(=O)sc2c1)c1ccn(-c2ccccn2)n1 (racemic)

Tested on: Hepatocyte
Test: Drug metabolism in human hepatocytes assessed as glucuronidation
Type: ADME, cell-based
Settings: not given

Row | Drug metabolism | Structure (SMILES)
22 | metabolite_detected | CC(c1ccc2[nH]c(=O)sc2c1)c1ccn(-c2ccccn2)n1 (racemic)

Target: T2, Cytochrome P450 1A2
Test: Induction of CYP1A2 in human hepatocytes at 0.2 to 20 uM compared to omeprazole
Type: ADME, cell-based, Hepatocyte
Settings: not given
In short: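 Human hepatocytes treated over a concentration range; CYP1A2 fold induction expressed as percent of omeprazole; >30% taken as induction, <15% as none.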

Row | Activity | Structure (SMILES)
23 | < 15% | C[C@@H](c1ccc2[nH]c(=O)sc2c1)c1ccn(-c2ccccn2)n1
24 | < 15% | CC(c1ccc2[nH]c(=O)sc2c1)c1ccn(-c2ccccn2)n1 (racemic)
25 | < 15% | Cn1ccc(CN(c2ccc3[nH]ncc3c2)c2nc(-c3ccccn3)cs2)n1

Tested on: not listed separately
Test: Clearance in rat
Type: ADME, organism-based
Settings: in vivo

Row | clearance | Structure (SMILES)
26 | 99 mL/min/kg | C[C@@H](c1ccc2[nH]c(=O)sc2c1)c1ccn(-c2ccccn2)n1
27 | 115 mL/min/kg | CC(c1ccc2[nH]c(=O)sc2c1)c1ccn(-c2ccccn2)n1 (racemic)
28 | 16.3 mL/min/kg | C[C@@H](c1ccc2[nH]c(=O)sc2c1)c1ccn(-c2ccc(CCO)cn2)n1
29 | 6 mL/min/kg | C[C@@H](c1ccc2[nH]c(=O)sc2c1)c1ccn(-c2ccc(CCC(C)(C)O)cn2)n1

Target: T1, Glutamate receptor 1
Test: as §1, with “gamma-2” for “gamma-8 and human EAAT3”
Type: cell-based
Settings: not given

Row | Structure (SMILES) | IC50
30 | C[C@@H](c1ccc2[nH]c(=O)sc2c1)c1ccn(-c2ccccn2)n1 | 83.3 µM
31 | CC(c1ccc2[nH]c(=O)sc2c1)c1ccn(-c2ccccn2)n1 (racemic) | 83.3 µM
32 | C[C@@H](c1ccc2[nH]c(=O)sc2c1)c1ccn(-c2ccc(CCO)cn2)n1 | 25.7 µM
33 | C[C@@H](c1ccc2[nH]c(=O)sc2c1)c1ccn(-c2ccc(CCC(C)(C)O)cn2)n1 | 9.26 µM
34 | Cn1ccc(CN(c2ccc3[nH]ncc3c2)c2nc(-c3ccccn3)cs2)n1 | 83.3 µM

Continued, values first:

Row | IC50 | Structure (SMILES)
35 | 9.26 µM | C[C@H](c1ccc2[nH]c(=O)sc2c1)c1ccn(-c2ccc(CCO)cn2)n1
36 | 9.26 µM | C[C@H](c1ccc2[nH]c(=O)sc2c1)c1ccn(-c2ccc(OCCO)cn2)n1
